Assay outcomes: PubChem BioAssay, several laboratories
hERG rescue: compounds protecting human hERG from proarrhythmic drug block | 0.51% of 310,000 active | Q12809 | CHO-hERG, FluxOR thallium flux, dofetilide IC70 present | activation (rescue from dofetilide block), less the hit threshold, % at 10 µM | AID 1511;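 active means activation above the mean of controls blocked by dofetilide plus 5 SD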;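 further: thallium influx through hERG after potassium depolarization seen as dye fluorescence rise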
KCC2 mod: modulators of human KCC2 chloride dependent transport | Q9H2X9 | 2.2% of 190,000 active | KCC2 cells, thallium flux FluoZin-2 fluorescence | B-score of Tl+ flux slope (higher = more flux/activation; lower = inhibition) at 10 µM;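 active means thallium flux slope and its plate-corrected score both differing from the plate sample mean at a set confidence after two filtering rounds, in either direction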;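 further: slope of fluorescence scaled to starting intensity during 10 to 20 s after thallium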
KCNK3 block: human KCNK3 channel inhibition, primary screen; B-score at 10 µM; 0.84% of 340,000 active; AID 602410; CHO-KCNK3 thallium flux, FluxOR fluorescence; stronger effect = lower value; O14649;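 active means B-score under library mean minus 4 SD, starting fluorescence ratio at most library mean plus 5 SD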;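 further: more negative B-score means stronger inhibition of thallium flux through KCNK3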
KCNK9 inh: blocks the human KCNK9 two-pore domain potassium channel; 1.2% of 310,000 active; B-score at 10 µM; HEK293 KCNK9, FluxOR thallium flux fluorescence; stronger effect = lower value; Q9NPC2;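 active means ratio B-score over 3 SD below the library mean, with starting fluorescence within 5 SD of its mean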;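 further: negative B-score means less thallium flux so channel inhibition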
KCNQ1 pot: human KCNQ1 channel potentiation or activation | P51787 | 0.35% of 310,000 active | B-score at 10 µM | CHO-K1 KCNQ1, thallium flux FluxOR fluorescence; stronger effect = higher value;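 active means fluorescence ratio B-score, a plate-corrected score, at least three library SD, with initial intensity B-score within 5 SD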
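Medium – assay buffer, equal DMSO in all wells · Material – CHO-K1 cell line with stable KCNQ1 potassium channel expression · Signal – kinetic FluxOR thallium fluorescence, 10-s 1-Hz baseline, 110-s post-stimulus read · Compound – single concentration per compound, DMSO matched to controls · Schedule – 37 °C overnight plating, 90-min dark dye load, 20-min compound pretreatment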
KCNQ1 inh: human KCNQ1 channel inhibition | P51787 | CHO-K1 KCNQ1, FluxOR thallium flux fluorescence; stronger effect = higher value | B-score at 10 µM | 1.3% of 310,000 active | AID 2642;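 active means compounds whose thallium flux B-score, printed positive for inhibition, exceeds three library SD while starting fluorescence stays within three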;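 further: channel opened by potassium depolarization with thallium stimulus after 20 min compound exposure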
KCNQ1 inh valid: human KCNQ1 channel inhibition, validation assay; shares compounds with KCNQ1 inh; KCNQ1 cell line, FluxOR thallium flux fluorescence; inhibition, % at 10 µM; 93% of 1,600 active; AID 588353;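 active means primary screen active, with duplicate mean exceeding buffer control mean plus 3 SD of buffer wells, cut at about 28% in these data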;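 further: 0% = buffer control ratio and 100% = XE991 inhibitor control ratio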
CHO Tl flux: counter-screen for KCNQ1 inhibitors: effect in parental CHO cells; shares compounds with KCNQ1 inh; AID 588366; 21% of 1,600 active; fluorescence ratio (Tl flux) at 10 µM; parental CHO-K1, FluxOR thallium flux fluorescence ratio; stronger effect = lower value; zero means no signal rise above baseline;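 active means mean of duplicate thallium-flux fluorescence ratios in parental host cells more than 5 SD below the buffer control mean, cut at about 0.38 in these data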;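 further: ratio is peak minus minimum fluorescence divided by baseline fluorescence; actives read low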
KCNQ1 ephys val: confirmation of human KCNQ1 potassium channel inhibitors by electrophysiology; shares compounds with KCNQ1 inh; KCNQ1-CHO cells, automated patch clamp current; calls only at 10 µM; 20% of 490 active; AID 624120;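 active means KCNQ1 current drop exceeding 3 SD of negative control wells, seen in both duplicate runs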;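 further: steady state current during a 2 s step from -80 to +40 mV; negative values mean current inhibition and positive values mean potentiation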
KCNQ2 inh: rat KCNQ2 inhibition in KCNQ1 inhibitor specificity screen; KCNQ2 cells, FluxOR thallium flux fluorescence; shares compounds with KCNQ1 inh; inhibition, % at 10 µM; AID 651746; 71% of 1,600 active;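 active means mean percent inhibition of the KCNQ2 thallium signal more than 5 SD above the buffer-only control wells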;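 further: KCNQ2 expressed in CHO cells; 0% = buffer control wells and 100% = XE-991 inhibitor control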
Target sequence (O88943 whole entry, looked up): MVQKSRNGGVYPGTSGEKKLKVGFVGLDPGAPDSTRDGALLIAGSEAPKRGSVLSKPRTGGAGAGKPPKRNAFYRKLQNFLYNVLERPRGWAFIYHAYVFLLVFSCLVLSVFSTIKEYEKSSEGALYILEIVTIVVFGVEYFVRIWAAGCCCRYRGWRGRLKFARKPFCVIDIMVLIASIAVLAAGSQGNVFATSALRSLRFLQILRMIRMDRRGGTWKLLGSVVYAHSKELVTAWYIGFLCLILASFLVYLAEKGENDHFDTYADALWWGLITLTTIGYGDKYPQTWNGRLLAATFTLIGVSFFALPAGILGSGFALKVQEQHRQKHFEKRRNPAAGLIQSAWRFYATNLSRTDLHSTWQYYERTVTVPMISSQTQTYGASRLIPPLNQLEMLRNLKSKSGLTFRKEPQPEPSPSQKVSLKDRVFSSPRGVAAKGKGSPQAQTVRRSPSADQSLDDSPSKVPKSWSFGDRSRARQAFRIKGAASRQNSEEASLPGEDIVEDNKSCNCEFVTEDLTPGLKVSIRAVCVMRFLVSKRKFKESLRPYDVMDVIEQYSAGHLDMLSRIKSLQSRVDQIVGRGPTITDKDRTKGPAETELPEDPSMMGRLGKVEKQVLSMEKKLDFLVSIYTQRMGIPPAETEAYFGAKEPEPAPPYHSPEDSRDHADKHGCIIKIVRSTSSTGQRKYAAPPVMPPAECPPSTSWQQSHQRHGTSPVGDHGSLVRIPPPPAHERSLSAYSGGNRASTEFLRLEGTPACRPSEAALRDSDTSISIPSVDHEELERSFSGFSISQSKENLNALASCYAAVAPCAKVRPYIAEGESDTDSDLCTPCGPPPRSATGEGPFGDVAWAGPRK
KCNQ1-KCNE1 inh: KCNQ1 inhibitor that also blocks human KCNQ1/KCNE1 channel | inhibition, % at 10 µM | 77% of 1,600 active | shares compounds with KCNQ1 inh | KCNQ1/KCNE1 cells, FluxOR thallium flux fluorescence;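 active means mean percent inhibition of duplicate wells above the buffer-only control mean plus 3 SD of those controls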;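 further: 0% = buffer only wells and 100% = XE-991 inhibitor control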
Active calls of the source: *; i = inactive; nt = no result given; + = active, no number. The list is not random: actives were taken first. Their share in the collection is about 4.1%.

SMILES	hERG rescue	KCC2 mod	KCNK3 block	KCNK9 inh	KCNQ1 pot	KCNQ1 inh	KCNQ1 inh valid	CHO Tl flux	KCNQ2 inh	KCNQ1-KCNE1 inh	others
FC(F)(F)c1cccc(NC(=S)NC2CCCC2)c1	-13.6	-1.66	i	i	i	i	nt	nt	nt	nt
CCN(CC(=O)NCc1ccc(Cl)cc1)C(=O)CCc1ccccc1	-5.8	nt	i	i	i	i	nt	nt	nt	nt
CCCCNC(=S)Nc1ccc(C(F)(F)F)cc1	-8.1	-1.01	i	i	i	8*	31.5*	0.569	i	i
O=C(CNS(=O)(=O)c1ccc(Br)cc1)N1CCN(Cc2ccccc2)CC1	-2.8	nt	i	i	i	i	nt	nt	nt	nt
C[C@H](CO)N1C[C@H](C)[C@@H](CN(C)Cc2ccc(C(=O)O)cc2)Oc2c(cccc2N(C)C)C1=O	nt	nt	i	nt	nt	nt	nt	nt	nt	nt
COc1ccc(NS(=O)(=O)c2cccc(C(=O)NNC(=O)c3ccc(Br)o3)c2)cc1	-21.2	nt	i	i	i	i	nt	nt	nt	nt
CSc1ncccc1C(=O)Nc1cccc(S(=O)(=O)N2CCCCCC2)c1	nt	nt	i	nt	nt	nt	nt	nt	nt	nt
COc1cc(/C=C/c2nc(-c3ccccc3O)n[nH]2)cc(OC)c1OC	-33.7	0.755	i	i	i	6*	116.0*	0.381	113.0%*	190.0%*
CNC(=S)Nc1ccc(C23CC4CC(CC(C4)C2)C3)cc1	-9.1	-0.223	i	i	i	7*	74.0*	0.472	65.0%*	90.0%*
COc1ccc(CNC(=O)C(C)OC(=O)CO/N=C(\C)c2ccc3c(c2)OCO3)cc1 (configuration not stated)	-14.1	nt	i	i	i	i	nt	nt	nt	nt
CC(NC(=O)Nc1ccc(Br)cc1)C(C)(C)C (configuration not stated)	-10.7	-0.624	i	i	i	8*	60.0*	0.426	69.0%*	66.0%*
CCOC(=O)C(C)On1c(-c2cccc(Cl)c2)nc2ccc([N+](=O)[O-])cc21 (configuration not stated)	-28.9	-0.449	i	i	i	15*	153.5*	0.34*	130.7%*	+
O=C(Nc1ccccn1)c1cc(-c2cccc(Cl)c2)nc2ccccc12	-18.6	-2.05	i	i	i	7*	92.0*	0.405	115.0%*	151.0%*	KCNQ1 ephys val=i
O=c1[nH]c2ccc(Br)cc2c(-c2ccccc2)c1N1CCOCC1	-3.6	0.0359	i	i	i	i	nt	nt	nt	nt
CC(C)=CCC/C(C)=C/CNC(=O)C[C@H]1C[C@H](C(=O)N2CCOCC2)[C@@]2(CCC3CCCC3)c3[nH]c4cc(-c5ccco5)ccc4c3CCN2C1=O	nt	nt	i	nt	nt	nt	nt	nt	nt	nt
O=C(CSc1ncccc1C(=O)O)NC12CC3CC(CC(C3)C1)C2	-6.4	-0.243	i	i	i	i	nt	nt	nt	nt
O=C(NNS(=O)(=O)c1ccc([N+](=O)[O-])cc1)c1ccccc1	nt	nt	i	nt	nt	nt	nt	nt	nt	nt
c1ccc(CCNc2ccnc3cc4ccccc4cc23)cc1	-39.5	-0.659	i	-7.34*	i	10*	129.5*	0.377*	81.3%*	118.0%*
CCn1c(=S)sc2c(=O)[nH]c(SCC(=O)Nc3cc(OC)ccc3OC)nc21	-17.5	nt	i	i	i	10*	66.0*	0.449	i	89.0%*
Cc1ccc(-c2nnc(N3CCC(C)CC3)c3ccccc23)cc1C	-34.2	-1.66	i	i	i	12*	164.0*	0.311*	113.7%*	+
CC(Oc1ccc(F)cc1Br)c1nc2ccccc2c(=O)[nH]1 (configuration not stated)	-12.2	nt	i	i	i	i	nt	nt	nt	nt
O=C(O)c1ccccc1NC(=O)c1cc(-c2ccccc2)nc2ccccc12	-31.4	nt	i	i	i	7*	70.0*	0.485	81.7%*	119.5%*
O=C(c1cc(-c2ccc(Cl)cc2)n(-c2cc(Cl)ccc2Cl)n1)N1CCOCC1	-7.2	nt	i	i	i	7*	61.5*	0.477	81.3%*	86.0%*
FC(F)(F)c1ccc(NC(=S)NC2CCCCC2)cc1	-9.7	0.00198	i	i	i	7*	65.0*	0.518	59.3%*	37.0%*
COc1ccccc1N(C(=O)c1snc(C(N)=O)c1N)C(C(=O)NC1CCCC1)c1ccc(N(C)C)cc1 (configuration not stated)	-4.6	nt	i	i	i	i	nt	nt	nt	nt
SMILES	hERG rescue	KCC2 mod	KCNK3 block	KCNK9 inh	KCNQ1 pot	KCNQ1 inh	KCNQ1 inh valid	CHO Tl flux	KCNQ2 inh	KCNQ1-KCNE1 inh	others
O=C(NCc1n[nH]c(=O)c2ccccc12)C1CC(=O)N(c2ccccc2)C1 (configuration not stated)	-7.4	nt	i	i	i	i	nt	nt	nt	nt
COc1cc(O)cc(O)c1C(=O)/C=C/c1ccccc1	-9.7	-1.66	i	i	i	i	nt	nt	nt	nt
CCCCN(C(=O)C1CCCO1)c1c(N)n(CCC)c(=O)[nH]c1=O (configuration not stated)	nt	nt	i	nt	nt	nt	nt	nt	nt	nt
O=S(=O)(Nc1nc2ccccc2nc1N1CCc2ccccc2C1)c1ccc(Br)cc1	nt	-0.194	i	nt	nt	nt	nt	nt	nt	nt
CC(=O)N(C)c1ccc(C=C2C=Cc3ccccc32)cc1	nt	nt	i	nt	nt	nt	nt	nt	nt	nt
O=C(Nc1ccc(N2CCN(C(=O)c3ccc(Cl)cc3)CC2)cc1)c1cc2ccccc2o1	-11.8	nt	i	i	i	i	nt	nt	nt	nt
COCc1ccc(C(=O)N2CCCC(Nc3ccc(F)c(F)c3)C2)s1 (configuration not stated)	-10.8	nt	i	i	i	i	nt	nt	nt	nt
O=C(Nc1nc2ccccc2[nH]1)c1ccc(Cl)c(S(=O)(=O)N2CCCC2)c1	-9.1	-0.865	i	i	i	11*	0.0	0.502	i	35.5%*
S=C(Nc1ccc(Cl)c(Cl)c1)NC1CCCCC1	-13.9	-0.484	i	i	i	6*	69.0*	0.525	i	i
CN(C)C1=NC[C@H](Cc2ccccc2)N1CC1CCC(C(C)(C)C)CC1 (some centres not stated)	-6.6	nt	i	i	i	7*	97.5*	0.432	111.3%*	69.5%*
NC(=O)c1cc2ccc(O)cc2oc1=NCc1ccccc1	-59.5	i	i	i	i	31*	+	0.048*	i	i
CC(C)(C)c1ccc(OCCC(=O)OCC(=O)N2c3ccccc3NC(=O)C2(C)C)cc1	-31.9	nt	i	i	i	7*	120.5*	0.291*	140.3%*	55.5%*
